The list is not random: actives were taken first. Their share in the collection is about 2.6%.
MEKK2 WT-MEK5 = raises or lowers MEK5 binding to wildtype human MEKK2 PB1 domain | bead flow cytometry, Alexa488-MEK5 binding to MEKK2 WT; actives lie on both sides | Q9Y2U5 | 290,000 tested, 1.1% active | binding response (% of control), % at 10 µM; in the data active = binding response below about 67% or above about 130%
MEKK2mut PB1 HTS = signal of MEK5 binding to mutant human MEKK2 PB1 domain; percent response, % at 10 µM; 290,000 tested, 0.35% active; bead flow cytometry, Alexa488-MEK5 binding to MEKK2 mutant; in the data active = percent response above about 24%, passing the limit was not always enough
MEKK3 PB1 HTS = raises or lowers MEK5 binding to the human MEKK3 PB1 domain. bead-based flow cytometry, Alexa488-MEK5 binding to MEKK3; actives lie on both sides; 0 = blocked by unlabeled MEK5, 100 = vehicle. binding response (% of control), % at 10 µM. 290,000 tested, 1.4% active. AID 1529;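 active = binding response more than 3 SD above or below the average of its plate-row segment, actives on both sides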;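 also: Alexa488 bead fluorescence after subtracting the streptavidin-only scavenger bead signal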
Target sequence (Q99759 whole entry, looked up, the tested form may be a part): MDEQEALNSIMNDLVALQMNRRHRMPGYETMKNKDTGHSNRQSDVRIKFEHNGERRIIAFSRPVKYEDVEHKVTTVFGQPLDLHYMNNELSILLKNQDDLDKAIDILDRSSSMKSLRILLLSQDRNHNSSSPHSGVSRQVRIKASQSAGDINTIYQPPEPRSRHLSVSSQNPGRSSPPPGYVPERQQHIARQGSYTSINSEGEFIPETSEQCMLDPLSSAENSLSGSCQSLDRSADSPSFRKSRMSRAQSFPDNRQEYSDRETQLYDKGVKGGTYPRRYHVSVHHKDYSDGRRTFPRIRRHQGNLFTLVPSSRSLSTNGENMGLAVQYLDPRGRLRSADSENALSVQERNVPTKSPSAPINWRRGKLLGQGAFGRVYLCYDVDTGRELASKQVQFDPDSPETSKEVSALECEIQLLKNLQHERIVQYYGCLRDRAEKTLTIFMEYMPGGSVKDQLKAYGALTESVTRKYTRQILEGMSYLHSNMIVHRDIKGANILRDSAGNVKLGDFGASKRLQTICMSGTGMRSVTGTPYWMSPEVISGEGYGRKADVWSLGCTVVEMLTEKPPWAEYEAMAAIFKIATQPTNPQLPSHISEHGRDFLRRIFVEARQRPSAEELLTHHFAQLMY
Lipid droplet = modulators of hepatic lipid droplet formation; AML12 mouse hepatocytes, oleate lipid droplets, BODIPY imaging; inhibition, % at 6.5 µM; 240,000 tested, 0.4% active;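 active = lipid droplet intensity inhibited by at least 50%, with more than 500 cells counted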
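System: AML12 hepatocytes (mouse). Probe or stimulus: oleic acid at 100 µM to induce lipid droplet formation. Times: overnight treatment with compound plus oleate. Detection: Image-based BODIPY and DAPI two-channel analysis. Evaluation: percent inhibition of filter-corrected integrated lipid droplet intensity per well.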
MEKK2wt confirm = raises or lowers MEK5 binding to wildtype human MEKK2, retest | shares compounds with MEKK3 PB1 HTS | bead flow cytometry, Alexa488-MEK5 binding to MEKK2 WT; actives lie on both sides | binding response (% of control), % at 10 µM | 5,900 tested, 2.4% active; in the data active = binding response below about 16% or above about 210%; inactive = in between
MEKK2mut-MEK5 = signal of MEK5 binding to mutant human MEKK2, retest; bead flow cytometry, Alexa488-MEK5 binding to MEKK2 mutant; percent response, % at 10 µM; shares compounds with MEKK3 PB1 HTS; AID 1893; 5,900 tested, 2% active; in the data active = percent response mostly above about 71%, no sharp cut-off; inactive = mostly below about 38%;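 also: higher means compound restores mutant binding toward wildtype level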
MEKK3-MEK5 inh = confirmation of inhibitors of MEK5 binding to human MEKK3; 5,900 tested, 1.8% active; binding response (% of control), % at 10 µM; shares compounds with MEKK3 PB1 HTS; bead flow cytometry, Alexa488-MEK5 binding to MEKK3; active compounds read low;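 active = binding response below 72% of control, or above a set upper limit, though filed actives all read lower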;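 also: 100% = DMSO only wells and 0% = binding blocked by excess unlabeled MEK5; lower values mean stronger disruption of MEK5 binding to MEKK3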
* marks the source's active call; other numbers are inactive results; . = no result given; + = active, no number; [ ] = dose if it differs, or a comment.

SMILES	MEKK2 WT-MEK5	MEKK2mut PB1 HTS	MEKK3 PB1 HTS	Lipid droplet	MEKK2wt confirm	MEKK2mut-MEK5	MEKK3-MEK5 inh
O=C(NCc1ccccc1)C(=O)NCC1OCCN1C(=O)c1cccs1 (configuration not stated)	103	0	132*	-15	99	0	102
COCCCNC(=S)NNC(=O)c1ccoc1C	101	-3	74*[inhibitor]	-4	105	1	102
COc1ccc(CN(C(=O)c2cc3ccccc3oc2=O)C2CCS(=O)(=O)C2)cc1OC (configuration not stated)	91	-9	97	4	.	.	.
COc1ccc(C(C(=O)NC2CCCCC2)N(C(=O)c2sc(C)nc2C)c2ccc(OC)cc2)cc1 (configuration not stated)	60	-14	46*[inhibitor]	.	100	-2	98
Cc1c(Cl)cccc1NC(=O)C1CCN(S(C)(=O)=O)CC1	.	254*	104	-2	104	2	106
O=c1cc(N2CCC3(CC2)OCCO3)[nH]c(=O)n1-c1ccc(Br)cc1	102	2	51*[inhibitor]	13	97	-2	102
O=C(Nc1ccc(NC(=O)c2ccncc2)cc1)c1ccncc1	100	5	106	30	.	.	.
COc1ccc(-n2c(SC(C)C(=O)Nc3ccc(NC(C)=O)cc3)nc3ccccc3c2=O)cc1OC (configuration not stated)	111	10	107	-22	.	.	.
COc1ccc(-c2cc(C(=O)N/N=C(\C)c3cccnc3)c3ccccc3n2)cc1	102	2	105	-8	.	.	.
Cc1ccc(C2C(C#N)=C(N)Oc3cc(N)ccc32)cc1 (configuration not stated)	103	2	100	8	.	.	.
CN(C)CCCN(C(=O)c1ccc(S(=O)(=O)N(C)C2CCCCC2)cc1)c1nc2ccc(F)cc2s1	163*	28*	107	24	160	36	104
Cc1ccc(CNS(=O)(=O)c2cn(C)c(=O)n(C)c2=O)cc1	110	8	104	-9	.	.	.
CCc1nn(C(C)C(=O)NC2CCCCCC2)c(=O)c2cc3occc3n12 (configuration not stated)	105	2	101	3	.	.	.
CC1(C)NC(=O)N(CC(=O)OCC(=O)Nc2cc(S(=O)(=O)N3CCCCC3)ccc2Cl)C1=O	100	-2	97	-1	.	.	.
O=C(Cn1cnc2ccccc21)N/N=C/c1ccc([N+](=O)[O-])cc1	116	3	141*	-5	89	0	94
Cc1ccc(CN(C)C(=O)C2CCC(=O)N(C3CCCCCC3)C2)cc1 (configuration not stated)	99	5	96	2	.	.	.
O=S(=O)(NC1CC2CCC1C2)c1ccc2c(c1)OCCO2 (configuration not stated)	3.0*[inhibitor]	-26	2.0*[inhibitor]	.	96	1	102
CCc1ccc(-c2nc(CN3CCC(C(=O)NCc4ccc(F)cc4)CC3)c(C)o2)cc1	145*	13	104	.	117	3	104
COc1cccc(CNC(=O)c2ccccc2NC(=O)C2=C(C)OCCS2)c1OC	92	-10	94	0	.	.	.
O=C1C(=Cc2ccc(Br)o2)C(=O)c2ccccc21	98	0	138*	2	105	1	106
CCN(CCn1cccn1)C(=O)CCc1nnc(CCCc2ccccc2)o1	151*	+	131*	3	101	14	102
CCOC(=O)C(NC(=O)Nc1ccc(Cl)cn1)(Oc1ccccc1)C(F)(F)F (configuration not stated)	104	4	153*	-22	105	4	104
COc1ccc2nc(NC(=O)c3sc4nc(C)cc(C)c4c3N)sc2c1	48	-11	48*[inhibitor]	-1	90	-5	90
CS(=O)(=O)Nc1ccc(C2=NN(S(C)(=O)=O)C(c3ccc4nccnc4c3)C2)cc1 (configuration not stated)	.	.	3.0*[inhibitor]	-5	70	-6	73
Cn1c(NCC(O)c2ccccc2)nc2c1c(=O)n(Cc1ccc(Cl)cc1)c(=O)n2C (configuration not stated)	89	-11	78*[inhibitor]	6	110	5	110
CC(C)COC(=O)c1ccc(N2C(=O)c3ccccc3C2=O)cc1	7.0*[inhibitor]	-45	5.0*[inhibitor]	-2	99	6	103
CCN(CC)CCCNC(=O)CN1N=C(c2ccc(OC)cc2)CCC1=O	96	2	99	15	.	.	.

Source: PubChem BioAssay (several laboratories)
